# CSC inhib = cancer stem cell inhibition; AID 2717; inhibition, % at 7.5 µM; cancer stem cell-like cells viability, luminescence; 300,000 tested, 1.1% active; in the data active means inhibition above about 75%; inconclusive means no clear call, values can overlap the other calls; tested in HMLE shEcad cells
# Mdm2-MdmX inh = human Mdm2/MdmX binding inhibition | O15151+Q00987 | SaOS-2 split-luciferase Mdm2/MdmX complementation, luminescence | inhibition, % at 8 µM | 330,000 tested, 3% active | AID 485346;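 active means inhibition of at least 50% at 8 µM in the primary screen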
# Target sequence (O15151 whole entry, looked up): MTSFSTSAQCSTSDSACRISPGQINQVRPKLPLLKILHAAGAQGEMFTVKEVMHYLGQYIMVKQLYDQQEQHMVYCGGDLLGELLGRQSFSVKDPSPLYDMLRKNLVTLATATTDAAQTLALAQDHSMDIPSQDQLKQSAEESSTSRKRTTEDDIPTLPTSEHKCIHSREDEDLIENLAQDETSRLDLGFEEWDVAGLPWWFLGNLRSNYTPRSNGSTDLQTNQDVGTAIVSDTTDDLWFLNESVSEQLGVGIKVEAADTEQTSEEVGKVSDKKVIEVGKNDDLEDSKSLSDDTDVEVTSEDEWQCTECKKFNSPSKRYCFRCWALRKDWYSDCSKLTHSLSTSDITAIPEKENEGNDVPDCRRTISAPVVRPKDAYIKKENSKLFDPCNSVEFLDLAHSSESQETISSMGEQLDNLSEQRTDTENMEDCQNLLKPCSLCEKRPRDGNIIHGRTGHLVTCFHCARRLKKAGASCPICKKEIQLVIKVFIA
# Target sequence (Q00987 whole entry, looked up): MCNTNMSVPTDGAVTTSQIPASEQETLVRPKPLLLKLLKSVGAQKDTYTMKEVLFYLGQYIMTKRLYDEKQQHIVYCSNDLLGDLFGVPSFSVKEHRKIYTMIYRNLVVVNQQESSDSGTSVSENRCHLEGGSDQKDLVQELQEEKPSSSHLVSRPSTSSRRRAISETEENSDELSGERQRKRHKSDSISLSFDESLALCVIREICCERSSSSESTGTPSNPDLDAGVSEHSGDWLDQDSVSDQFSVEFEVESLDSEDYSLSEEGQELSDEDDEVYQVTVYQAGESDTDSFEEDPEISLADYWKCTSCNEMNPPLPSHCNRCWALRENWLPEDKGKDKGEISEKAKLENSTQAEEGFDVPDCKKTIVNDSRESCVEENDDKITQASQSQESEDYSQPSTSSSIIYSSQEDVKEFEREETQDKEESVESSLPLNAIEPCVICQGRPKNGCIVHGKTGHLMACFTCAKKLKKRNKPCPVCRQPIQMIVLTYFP
# SKKanGAS inh = blocks kanamycin growth of S. pyogenes SKKanGAS strain. BacTiter-Glo, 6 h. inhibition, % at 7.5 µM. 300,000 tested, 1.3% active. AID 1662;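 active means mean replicate score, as percent of positive control median, at least 50; inconclusive means mean below 50 but one replicate at or above 50; inactive means mean and every replicate below 50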;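 further: strain carries kanamycin resistance gene driven by streptokinase promoter and grows in 40 µg/ml kanamycin; loss of luminescence reflects streptokinase promoter inhibition or plain growth inhibition; 0% = median of DMSO wells and 100% = positive control at its reference dose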
# T cruzi repl = blocks replication of Trypanosoma cruzi; T. cruzi beta-gal in NIH3T3, luminescence, 90 h; inhibition, % (no concentration beside the values); 300,000 tested, 1.4% active; AID 1885;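 active means mean inhibition across valid replicates above about 55%, limit read from the data; inconclusive means mean below that limit but half or more replicates reach it; inactive means mean below it, under half of replicates reach it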;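 further: signal also drops with host cell toxicity which is not excluded here; 0% = plate median of DMSO wells and 100% = zero luminescence signal; higher percent means less beta-gal luminescence so fewer parasites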
#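 System – NIH/3T3 host cells with β-galactosidase reporter T. cruzi · Doses – single 50 nL compound addition per well in DMSO · Reagent – 5000 T. cruzi trypomastigotes/well · Medium – Low-serum DMEM with 2% FBS · Timing – ≥90 h infection period, 3 h prior cell attachment · Evaluation – parasite load inhibition, % · Technique – GalScreen luminescence, 60 min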
# Calb FLC = affects C. albicans growth with fluconazole; C. albicans CaCi-2 (fluconazole-resistant clinical isolate) + fluconazole, Alamar Blue growth, 48 h; growth inhibition, % (no concentration beside the values); 300,000 tested, 0.57% active; AID 1979;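 active means growth inhibition above about 58% in most replicates, limit read from the data, passing the limit was not always enough; inconclusive means exactly half the replicates above a set limit; inactive means most replicates below a set limit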;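 further: all wells also contain fluconazole at 8 µg/ml as a sub-toxic cotreatment; 0% = median of DMSO wells and 100% = median of geldanamycin control wells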
# Beta cell apopt = blocks beta cell apoptosis; INS-1E cytokine-induced death, ATP luminescence, 48 h; percent of positive-control rescue, neutral wells zero; protection from apoptosis, % (concentration not given with the values); 300,000 tested, 0.8% active;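 active means Every replicate reaches about 75%, or at least half do and their mean reaches it too, limit read from the data; inconclusive means At least half of replicates reach the limit but their mean does not; inactive means Under half of replicates reach the limit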;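 further: 0% = cytokine-treated negative control wells and 100% = positive control rescue; higher means more ATP so stronger rescue from cytokine killing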
# Mdm2 MdmX conf = confirmation of human Mdm2/MdmX interaction inhibitors; shares compounds with Mdm2-MdmX inh; Mdm2-MdmX binding, luminescent assay; inhibition, % at 8 µM; 10,000 tested, 55% active; AID 489028; in the data active means inhibition above about 40%
# FLuc counter = counter-screen for Mdm2/MdmX inhibitors: full-length luciferase; shares compounds with Mdm2-MdmX inh; 6,200 tested, 77% active; inhibition, % at 8 µM; SaOS-2 full-length luciferase counterscreen, luminescence; AID 504607;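 active means mean inhibition at 8 µM reaching about 37%, which flags the compound as non-specific, limit read from the data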;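 further: p53-null SaOS-2 cells with luciferase driven by a doxycycline-inducible promoter; compound on cells about two nights before reading with doxycycline added after day one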
# * marks the source's active call; other numbers are inactive results; ? = inconclusive; nt = no result given. A selection: hits, their analogues and other compounds. The true share with any hit is near 5.7%.
SMILES,CSC inhib,Mdm2-MdmX inh,SKKanGAS inh,T cruzi repl,Calb FLC,Beta cell apopt,Mdm2 MdmX conf,FLuc counter
COC(=O)N/N=C/c1ccc(-c2ccc(Cl)cc2Cl)o1,-10,-4,-2,17,0,-19,nt,nt
O=C(COC(=O)c1c2c(nc3ccccc13)/C(=C/c1cccc([N+](=O)[O-])c1)CCC2)NC1CCS(=O)(=O)C1 (configuration not stated),67,71*,17,46,-3,11,31,nt
Cc1ccc(OCC(=O)Nc2ccc(O)c(-c3nc4ccccc4o3)c2)cc1,-8,92*,18,6,-3,7,47*,108*
COc1ccccc1/C=C1/SC(=S)N(CCC(=O)Nc2cccnc2)C1=O,15,29,23,-4,3,-5,nt,nt
Cc1cccc(N2CCN(C(=O)c3ccc(S(=O)(=O)N(C)c4ccccc4)cc3)CC2)c1C,57,67*,nt,nt,nt,-4,59*,61*
O=[N+]([O-])c1cc(S(=O)(=O)NCCN2CCOCC2)ccc1Sc1nnnn1-c1ccccc1,55,66*,11,5,3,-15,50*,20
C[n+]1cccc2c(Br)ccc([O-])c21,-9,-10,-1,-13,-4,-21,nt,nt
CC1CCC(NC(=O)c2cccc(S(=O)(=O)N3CCN(c4ccc(F)cc4)CC3)c2)CC1 (configuration not stated),1,-24,25,15,-8,20,nt,nt
O=C(Cn1cnc2ccccc21)Nc1cccc(S(=O)(=O)N2CCCC2)c1,0,-12,nt,nt,nt,16,nt,nt
O=C(CSc1nc2cc(Cl)ccc2c(=O)n1Cc1ccco1)Nc1ccc(S(=O)(=O)N2CCOCC2)cc1,4,15,15,5,-6,-6,nt,nt
Cc1nc(-c2ccc(F)cc2)c(CC(=O)NCC(=O)Nc2ccc(F)c(F)c2)s1,-1,7,nt,nt,nt,-1,nt,nt
O=C1N(c2ccccc2C(F)(F)F)O[C@]1(c1ccccc1)C1CCCCC1,70,85*,nt,nt,nt,-4,62*,51*
COc1ccc(/C=N/Nc2nc(N3CCCC3)nc(N3CCCC3)n2)cc1,-10,nt,-5,6,-3,-3,nt,nt
COc1ccccc1CN1[C@@H](CC(C)=O)c2cc(C(F)(F)F)ccc2S1(=O)=O,15,-17,13,10,14,0,nt,nt
CCc1cc(=O)n2[nH]c(-c3ccccc3)c(-c3ccccc3)c2n1,61,58*,7,3,-11,6,45*,52*
COc1cc(C(=O)Nc2ccc(Oc3ncnc4sc(-c5ccccc5)cc34)cc2)cc(OC)c1OC,nt,53*,33,3,11,4,28,nt
COc1cc(NC(=S)NC(=O)c2cc(C)cc(C)c2)ccc1NC(=O)c1cccs1,14,17,20,35,1,22,nt,nt
CCOc1ccc(N(C)S(=O)(=O)c2cc(-c3cc(C)no3)ccc2OC)cc1,15,-3,11,24,12,13,nt,nt
COc1cc(/C=C/C(=O)N2C(=O)c3cccc(N)c3C2=O)cc(OC)c1OC,nt,71*,2,-6,-16,-17,58*,79*
O=C(N/N=C/c1ccncc1)c1cccc([N+](=O)[O-])c1,-5,-31,-4,-5,0,2,nt,nt
Cc1cc(C)nc(NC(=S)Nc2ccc(Br)cc2Cl)c1,-13,51*,-12,-6,-2,-1,-6,nt
COc1ccc(NC(=O)Cn2c3ccccc3c3nc4n(c(=O)c32)CCS4)cc1,4,70*,11,2,43,14,12,nt
N=c1n(CCO)c2ccccc2n1CCOc1ccc(Cl)cc1Cl,12,97*,-3,21,13,10,42*,25
C=C1C(=O)[C@@]23[C@H](O)C[C@@H]4C(C)(C)CC[C@H](O)[C@]4(C)[C@@H]2C[C@H](O)[C@@H]1[C@H]3O,57,83*,6,24,-14,-62,15,nt
CNC(=O)c1ccc(Nc2nnc(-c3ccc(C)c(S(=O)(=O)NCC4CCCO4)c3)c3ccccc23)cc1 (configuration not stated),-14,11,17,5,31,5,nt,nt
SMILES,CSC inhib,Mdm2-MdmX inh,SKKanGAS inh,T cruzi repl,Calb FLC,Beta cell apopt,Mdm2 MdmX conf,FLuc counter
CC(=O)Nc1ccc(C(=O)NNS(=O)(=O)c2ccc(C)cc2)cc1,2,33,-3,-11,-7,nt,nt,nt
CCS(=O)(=O)Nc1cccc(C2=NN(S(=O)(=O)c3ccc(C)cc3)C(c3ccco3)C2)c1 (configuration not stated),10,11,10,-2,1,4,nt,nt
COc1ccc(OC)c(/C=C/C(=O)N2C(=O)c3cccc(N)c3C2=O)c1,23,63*,1,-16,-7,-32,48*,20
C#CC(C)(C)NC(=O)c1sccc1Oc1ccc(F)cc1[N+](=O)[O-],-4,11,1,-7,18,6,nt,nt
CC(C)(C)NC(=O)C(c1ccc(-c2ccccc2)cc1)N(C[C@H]1CC[C@@H]([C@@H]2CC[C@H](CO)O2)O1)C(=O)c1ccc(-c2ccccc2)cc1 (some centres not stated),nt,88*,nt,nt,nt,nt,47*,52*
O=C(NCC1CCCO1)c1ccc2c(=O)n(Cc3ccc(Cl)cc3)c(=S)[nH]c2c1 (configuration not stated),-8,56*,9,-1,-1,2,31,nt
Cc1cc(NO)c(C(C)C)cc1N=O,2,60*,-3,1,11,0,36,nt
COC(=O)N1C(=O)[C@@](CC(C)C)(c2ccccc2)N1C(=O)OC,38,51*,1,-21,-2,-11,14,nt
COC(=O)C1=C(C)N(Cc2ccccc2)C(=NCc2cccc(Cl)c2)N[C@H]1c1cccc(F)c1,134*,100*,nt,nt,nt,98*,60*,11
C=CCNCCOCCOc1ccc(Cl)cc1C(C)(C)C,18,21,-3,16,-64,-12,nt,nt
CCCCN(CC)CCCNC(=O)c1cc2c(-c3ccc(OC)c(OC)c3)nn(C)c2s1,-2,57*,3,44,-9,-1,67*,82*
O=C(NCc1ccco1)c1ccccc1NS(=O)(=O)c1ccc(Cl)s1,-4,-2,4,-2,62,-2,nt,nt
Cc1ccc(NC(=O)c2ccc(N/N=C/c3cccc(O)c3)c([N+](=O)[O-])c2)cc1,48,77*,18,27,-6,63,48*,76*
COc1ccccc1N(CC(=O)NCCSCc1ccccc1Cl)S(C)(=O)=O,6,0,-2,-13,16,2,nt,nt
CCCC(=O)N1CCN(c2ccc(NC(=O)c3cc4ccccc4o3)cc2Cl)CC1,90*,100*,37,48,-1,68,59*,13
O=C(Cc1ccc([N+](=O)[O-])cc1)Nc1cccc(C(F)(F)F)c1,-2,-10,0,15,-3,9,nt,nt
CC(=O)NC(c1ccc(C)cc1)c1cc(Cl)c2cccnc2c1O (configuration not stated),18,87*,98*,62*,-3,6,77*,21
CSC(=S)NCc1cccnc1,35,79*,-10,-9,88*,9,73*,39*
COc1ccc(CC(=O)Nc2ccc(S(=O)(=O)N(C)C3CCN(C)CC3)cc2)cc1,nt,12,nt,nt,nt,nt,nt,nt

# Assay outcomes as filed in PubChem BioAssay.
